In data set [1] the target is T1, C-X-C chemokine receptor type 1 (Homo sapiens, UniProt P25024).
T1 sequence (P25024 whole entry): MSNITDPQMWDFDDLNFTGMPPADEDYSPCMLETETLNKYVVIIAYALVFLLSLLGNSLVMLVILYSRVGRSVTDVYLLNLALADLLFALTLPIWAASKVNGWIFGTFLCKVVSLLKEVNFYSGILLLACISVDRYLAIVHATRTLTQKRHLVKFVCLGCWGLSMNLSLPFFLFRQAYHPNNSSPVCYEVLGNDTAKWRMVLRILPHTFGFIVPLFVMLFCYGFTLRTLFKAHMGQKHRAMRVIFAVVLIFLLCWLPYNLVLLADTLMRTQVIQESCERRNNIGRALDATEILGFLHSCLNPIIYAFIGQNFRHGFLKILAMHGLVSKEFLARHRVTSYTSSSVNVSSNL
Briefly: Antagonist activity at CXCR1 (unknown origin) transfected in RBL cells assessed as inhibition of IL-8-mediated intracellular calcium release preincubated for 30 mins followed by IL-8 addition by FLUO-4AM-based fluorescent microplate reader analysis. The format is functional, cell-based. The gist of the method:
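RBL cells stably expressing CXCR1 were preincubated 30 min with compound, then stimulated with IL8. Intracellular calcium release read by FLUO-4AM fluorescence on a microplate reader. IC50 from triplicate experiments, mean ± SE.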
For orientation: Calcium assays in cells follow changes in intracellular calcium, usually with a dye or a luminescent sensor.

Data set [2] concerns the target T2, C-X-C chemokine receptor type 2 (Homo sapiens, UniProt P25025).
T2 sequence (P25025 whole entry): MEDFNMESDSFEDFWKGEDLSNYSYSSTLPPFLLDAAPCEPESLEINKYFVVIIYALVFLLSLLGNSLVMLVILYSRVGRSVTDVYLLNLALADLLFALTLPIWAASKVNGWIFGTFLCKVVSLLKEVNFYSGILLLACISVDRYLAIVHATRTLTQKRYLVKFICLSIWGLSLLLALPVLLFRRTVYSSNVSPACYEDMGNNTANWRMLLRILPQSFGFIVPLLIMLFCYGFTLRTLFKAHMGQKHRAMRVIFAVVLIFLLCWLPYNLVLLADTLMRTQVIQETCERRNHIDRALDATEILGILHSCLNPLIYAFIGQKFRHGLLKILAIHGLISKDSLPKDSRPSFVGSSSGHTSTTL
Briefly: Antagonist activity at CXCR2 (unknown origin) transfected in RBL cells assessed as inhibition of IL-8-mediated intracellular calcium release preincubated for 30 mins followed by IL-8 addition by FLUO-4AM-based fluorescent microplate reader analysis. It is filed as functional, cell-based.

Data set [3] has as its target T3, Interleukin-8 receptors, CXCR1/CXCR2 (Homo sapiens, UniProt P25025+P25024).
T3 sequence (P25025 whole entry): T2 sequence (P25025 whole entry)
T3 sequence (P25024 whole entry): T1 sequence (P25024 whole entry)
Briefly: Antagonist activity at CXCR1/CXCR2 in isolated human PMN assessed as inhibition of IL-8-mediated intracellular calcium flux. It is filed as functional, cell-based. A digest of the protocol: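 Isolated human neutrophils (PMNs); inhibition of calcium flux with IL8 as agonist; IC50 reported as mean ± SE from triplicate experiments.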

The nature of data set [4]: Metabolic stability in human plasma assessed as compound remaining at 1 uM measured at 4 hrs by LC-MS/MS analysis. The format is ADME, cell-free. As to conditions: read-out: Stability. The gist of the method: (§1)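 Compound at 1 µM was incubated in human plasma at 37°C for up to 24 h. Samples were taken at 0, 1, 4 and 24 h and analysed by LC-MS/MS, with results reported as % remaining.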

Data set [5] relates to Rattus norvegicus. Briefly: AUC in rat at 1 mg/kg, iv by LC-MS/MS analysis. It is filed as ADME, organism-based. The conditions noted are these: in vivo. The gist of the method: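 Rats dosed intravenously at 1 mg/kg in DPS vehicle (dimethylacetamide/PEG400/0.9% saline 40:40:20). Plasma concentrations measured by LC-MS/MS against a calibration curve of test compound spiked in rat plasma, run alongside the samples; AUC given in μmol·hr/L.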

A short description of data set [6]: Metabolic stability in human plasma assessed as compound remaining at 1 uM measured at 24 hrs by LC-MS/MS analysis. As to conditions: read-out: Stability. The format is ADME, cell-free. A digest of the protocol: as §1
The nature of data set [7]: Solubility of the compound in 0.1 N HCl. The format is physicochemical. The conditions noted are these: buffer.
Data set [8] relates to Rattus norvegicus. Briefly: AUC in rat at 1 mg/kg, po by LC-MS/MS analysis. The format is ADME, organism-based. As to conditions: in vivo.
The nature of data set [9]: Oral bioavailability in rat at 1 mg/kg by LC-MS/MS analysis. The format is ADME, organism-based. The conditions noted are these: in vivo. The gist of the method:
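Rats were dosed at 1 mg/kg both intravenously (vehicle dimethylacetamide/PEG400/0.9% saline 40:40:20) and by oral gavage (vehicle 0.1 N HCl or Labrasol, depending on compound). Plasma levels were measured by LC-MS/MS against a calibration curve of compound spiked into rat plasma, run alongside the samples. Oral and IV AUC are reported in μmol·hr/L.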

The test system of data set [10] is Rattus norvegicus. Briefly: Antiinflammatory activity in Sprague-Dawley rat ozone model of pulmonary inflammation assessed as reduction in neutrophil influx at 1 mg/kg, iv after 24 hrs by Wright-Giemsa staining assay. The format is functional, organism-based. A digest of the protocol: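 Sprague-Dawley rats, n = 4 per cohort, received a single iv dose at t = 0 in DMA/PEG400/0.9% saline (40:40:20). Vehicle groups were kept in air (negative) or 1 ppm ozone (positive), and treated groups in ozone, each for 4 h. At 24 h the rats were sacrificed and BALF was collected. Cells were spun down, Wright-Giemsa stained and neutrophils counted.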

The nature of data set [11]: Metabolic stability in human plasma assessed as compound remaining at 1 uM measured at 1 hr by LC-MS/MS analysis. It is filed as ADME, cell-free. The conditions noted are these: read-out: Stability. A digest of the protocol: as §1
A further data set has as its system Plasma. Briefly: Metabolic stability in rat plasma. The format is ADME, cell-free.

Values after ≈ are worked out from the molar mass of the structure shown. Active and inactive are the calls of the source. The rule behind the calls is not given here.

A word on the IC50: it is the midpoint of a concentration-inhibition curve. `O=C(Nc1ccc(F)cc1)c1ccc(N(Cc2ccc(B(O)O)cn2)CC2CCOCC2)nc1`: the IC50 in [1] is above 5 µM; in [2], 2.3 µM.

In the case of `CN(Cc1ccc(B(O)O)cc1)c1ccc(C(=O)Nc2ccc(F)cc2)cn1`, the IC50 in [1] was 1.4 µM; in data set [2] it was 1.1 µM.

A word on the AUC: it is concentration integrated over time. Low readings indicate less exposure, high ones more exposure. As a reminder, the solubility is the dissolved amount per volume that the medium holds. Read a low solubility as a poorly soluble substance. One may read the bioavailability as the share of a dose that reaches the circulation, judged against a reference dose that is usually intravenous. Read a high bioavailability as much systemic uptake. On to `O=C(Nc1ccc(F)cc1)c1cnc(N(Cc2ccccc2)Cc2ccc(B(O)O)cn2)nc1`, for which the IC50 in data set [3] was 0.185 µM; in data set [1], 0.007 µM; in data set [2] it was 0.004 µM. The remaining at 4 h, 1 µM in [4] worked out at 71%. For the same compound, the AUC is 4.37 µM·h with Rattus norvegicus [5] and 1.15 µM·h in the data set with Rattus norvegicus [8]. Also, in [6], the remaining at 24 h, 1 µM was 62%. In [7], this compound came in with a solubility of 500 µg/mL (≈ 1090 µM). Moreover, in data set [9], the bioavailability came out at 24%. Also, the outcome in the data set on Rattus norvegicus [10] was Active. In addition, the remaining at 1 h, 1 µM in data set [11] is 90%. The Stability result with Plasma is given as “Stable”.

For the compound `O=C(Nc1ccc(F)cc1)c1cnc(NCc2cccc(B(O)O)c2)nc1`, the IC50 in data set [1] worked out at 1.34 µM; in data set [2], 0.918 µM.

Consider `NCCN(Cc1ccc(B(O)O)cn1)c1ncc(C(=O)Nc2ccc(F)cc2)cn1`, for which the IC50 in data set [1] and in data set [2] was above 5 µM throughout.

Take `O=C(Nc1ccc(F)cc1)c1cnc(N(Cc2ccc(B(O)O)cn2)Cc2ccco2)nc1`: the IC50 turned out to be 0.444 µM in data set [1] and 0.655 µM in data set [2].

`O=C(Nc1ccc(F)cc1)c1cnc(N(Cc2ccccn2)Cc2ccc(B(O)O)cn2)nc1`: the IC50 in [1] is 2.05 µM; in [2], 4.31 µM.

Turning to `CN(Cc1ccc(B(O)O)cn1)c1ccc(C(=O)Nc2ccc(F)cc2)cn1`, the IC50 in [1] is 1.7 µM; in data set [2], 0.081 µM.

With `O=C(Nc1ccc(F)cc1)c1ccc(NCc2ccc(B(O)O)cc2)nc1`, the IC50 was determined as 4.3 µM in data set [1] and 2.2 µM in data set [2].

For the compound `CN(Cc1ccc(B(O)O)cc1)c1ncc(C(=O)Nc2ccc(F)cc2)cn1`, the figures for the IC50 in [1] and in data set [2] were 0.681 µM and 0.121 µM, respectively.

Consider `CN(Cc1ccccc1B(O)O)c1ccc(C(=O)Nc2ccc(F)cc2)cn1`, for which the IC50 in [1] and in [2] was above 5 µM in each case.

Regarding `O=C(Nc1ccc(F)cc1)c1ccc(N(Cc2ccc(B(O)O)cn2)Cc2ccco2)nc1`, the IC50 in data set [1] was 0.0033 µM; in data set [2] it was 0.021 µM.

For `O=C(O)CN(Cc1ccc(B(O)O)cn1)c1ncc(C(=O)Nc2ccc(F)cc2)cn1`, the IC50 in [1] and in data set [2] was above 5 µM throughout.

For `CN(Cc1ccccc1B(O)O)c1ncc(C(=O)Nc2ccc(F)cc2)cn1`, the IC50 in [1] and in data set [2] was above 5 µM each time.

Consider `O=C(Nc1ccc(F)cc1)c1ccc(N(Cc2ccccn2)Cc2ccc(B(O)O)cn2)nc1`, for which the IC50 in data set [1] was above 5 µM; in data set [2] it was 4.85 µM.

Consider `O=C(Nc1ccc(F)cc1)c1ccc(NCc2cccc(B(O)O)c2)nc1`, for which the IC50 came out at 0.611 µM in data set [1] and 0.733 µM in data set [2].

For the compound `O=C(Nc1ccc(F)cc1)c1ccc(SCc2cc(OC(F)(F)F)ccc2B(O)O)nc1`, the remaining at 4 h, 1 µM in data set [4] worked out at 34%. Moreover, the remaining at 24 h, 1 µM in [6] is 2%. Moreover, the solubility result in [7] was “Insoluble”. For the same compound, in the data set with Rattus norvegicus [8] (BLD = below limit of detection), the AUC entry is “BLD”. The result in the data set with Rattus norvegicus [10] was Active. Further, the remaining at 1 h, 1 µM in data set [11] was 62%. Further, the Stability entry with Plasma is “Stable”.

On to `O=C(Nc1ccc(F)cc1)c1ccc(N(Cc2ccccc2)Cc2ccc(B(O)O)cn2)nc1`, for which the IC50 is 0.326 µM in data set [1] and 0.298 µM in [2].

On to `CN(Cc1cccc(B(O)O)c1)c1ccc(C(=O)Nc2ccc(F)cc2)cn1`, for which the IC50 was 4.1 µM in [1] and 0.41 µM in [2].

Turning to `CN(Cc1cccc(B(O)O)c1)c1ncc(C(=O)Nc2ccc(F)cc2)cn1`, the IC50 in data set [1] and in data set [2] was 2.5 µM in each case.

`CN(Cc1ccc(B(O)O)cn1)c1ncc(C(=O)Nc2ccc(F)cc2)cn1`: the IC50 in data set [1] came out at 1.7 µM; in [2], 0.933 µM.

For `O=C(Nc1ccc(F)cc1)c1cnc(NCc2ccc(B(O)O)cc2)nc1`, the IC50 in data set [1] turned out to be 1.7 µM; in data set [2], 2.6 µM.

As to `O=C(Nc1ccc(F)cc1)c1ccc(NCc2ccccc2B(O)O)nc1`, the IC50 in data set [1] and in data set [2] was above 5 µM in each case.
